Measurements collected from several papers.
Lines come from different studies, so protocols differ.
Mode: inhibitor
CDK7 with cyclin H: Cyclin-dependent kinase 7, with cyclin H (CDK7, Homo sapiens, UniProt P50613)
ACSL4: Long-chain-fatty-acid--CoA ligase 4 (ACSL4, Homo sapiens, UniProt O60488)
HDAC6: Protein deacetylase HDAC6 (HDAC6, Homo sapiens, UniProt Q9UBN7)

| SMILES | target | test | IC50 |
| --- | --- | --- | --- |
| CNS(=O)(=O)c1ccc(Nc2ncc3cc(Cl)c(=O)n(C4CCCC4)c3n2)c(C)c1 | CDK7 with cyclin H | enzyme activity, radiometric | 1.6 µM |
| COC(=O)/C=C/c1ccc(OCCN(C)C(=O)c2ccc(C3(C(F)(F)F)N=N3)cc2)cc1 | ACSL4 | enzyme activity | 24.4 µM |
| O=C(COc1ccc(C2CCC(=O)NC2=O)cc1)NCCCCCCN1CCc2c(c3ccccc3n2Cc2ccc(C(=O)NO)cc2)C1 (stereo not shown) | HDAC6 | enzyme activity, fluorescence | 0.025 µM |
| N=C(N)c1ccc(OCCCCCOc2ccc(C(=N)N)cc2)cc1 | Prothrombin (F2, Homo sapiens, UniProt P00734) | enzyme activity, absorbance | > 100 µM |
| O=C(CNc1cccc2c1C(=O)N(C1CCC(=O)NC1=O)C2=O)NCCCCCCN1CCc2c(c3ccccc3n2Cc2ccc(C(=O)NO)cc2)C1 (stereo not shown) | HDAC6 | enzyme activity, fluorescence | 0.04 µM |
| O=C(NO)c1ccc(Cn2cnc3c(Nc4cccc([N+](=O)[O-])c4)ncnc32)cc1 | HDAC6 | enzyme activity, fluorescence | < 0.002 µM |
| COC(=O)c1cc(OC)c2c(c1-c1c(C(=O)OC)cc(OC)c3c1OCO3)OCO2 | Liver carboxylesterase 1 (CES1, Homo sapiens, UniProt P23141) | enzyme activity | 11.4 µM |
| CCc1ccc(CCOc2ccc(CC3SC(=O)NC3=O)cc2)nc1 (stereo not shown) | ACSL4 | enzyme activity | 6.4 µM |
| CNS(=O)(=O)c1ccc(Nc2ncc(C(F)(F)F)c([C@H]3CC[C@@](C)(O)CC3)n2)c(C)c1 | CDK7 with cyclin H | enzyme activity, radiometric | 7.26 µM |
| COC(=O)/C=C/c1ccc(OCCN(C)c2ccccc2)cc1 | ACSL4 | enzyme activity | 1.5 µM |
| Cc1cc(S(=O)(=O)NCCO[C@H]2CC[C@H](CN3CCC(c4ccn5c(N6CCC(=O)NC6=O)cnc5c4)CC3)CC2)ccc1Nc1ncc2cc(Cl)c(=O)n(C3CCCC3)c2n1 | CDK7 with cyclin H | enzyme activity, radiometric | 3.8 µM |
| Cc1cc(O)c(-c2ccc([C@@H](C)CN(C)C)cc2)c2c1[nH]c(=O)c1sccc12 | CDK7 with cyclin H | enzyme activity | > 1 µM |
| CNS(=O)(=O)c1ccc(Nc2ncc(C(F)(F)F)c(N3CCC[C@](C)(O)C3)n2)c(C)c1 | CDK7 with cyclin H | enzyme activity, radiometric | 1.61 µM |
| COc1ccc(N(Cc2csc(-c3ccc(Br)cc3)n2)C(=O)CCCCCC(=O)NO)cc1 | HDAC6 | enzyme activity | 0.0032 µM |
| COC(=O)/C=C/c1ccc(OCCN(C)C(=O)c2ccccc2)cc1 | Long-chain-fatty-acid--CoA ligase 4 (ACSL4, Homo sapiens, UniProt O60488, Q302M) | enzyme activity | 7.1 µM |
| O=C(NO)c1ccc(Cn2cnc3c(Nc4ccc(Br)cc4F)ncnc32)cc1 | HDAC6 | enzyme activity, fluorescence | 0.00913 µM |
| O=C1CCC(N2C(=O)c3cccc(NCC(=O)OCCCCc4cn(CCCCCCN5CCc6c(c7ccccc7n6Cc6ccc(C(=O)NO)cc6)C5)nn4)c3C2=O)C(=O)N1 (stereo not shown) | HDAC6 | enzyme activity, fluorescence | 0.047 µM |
| COC(=O)CCc1ccc(OCCN(C)c2ccccc2)cc1 | ACSL4 | enzyme activity | 8.5 µM |
| N=C(N)NCCCC(=O)O | Alkaline phosphatase, tissue-nonspecific isozyme (Rattus norvegicus, UniProt P08289) | enzyme activity in cells, absorbance | 15200 µM |
| COc1ccc(N(Cc2nc(-c3ccc(F)cc3)cs2)C(=O)CCCCCC(=O)NO)cc1 | HDAC6 | enzyme activity | 0.0035 µM |
| CCc1ccc(C(=O)COc2ccc(CC3SC(=O)NC3=O)cc2)nc1 (stereo not shown) | ACSL4 | enzyme activity | 6 µM |
| O=C(NO)c1ccc(CN2CCN(c3cccc4cc(S(=O)(=O)c5cccc(F)c5)cnc34)CC2)c(F)c1 | HDAC6 | enzyme activity, fluorescence | 0.54 µM |
| CN(CCOc1ccc(CC2SC(=O)NC2=O)cc1)c1ccccc1 (stereo not shown) | ACSL4 | enzyme activity | 0.4 µM |
| CCc1oc2cc(F)c(F)cc2c1C(=O)c1cc(Br)c(O)c(Br)c1 | Solute carrier organic anion transporter family member 2B1 (SLCO2B1, Homo sapiens, UniProt O94956) | transporter uptake, radiometric | 0.135 µM |
| CN(C)C(=O)c1cc2cnc(Nc3ccc(-c4ccc5c(=O)cc(N6CCOCC6)oc5c4)cc3)nc2n1C1CCCC1 | CDK7 with cyclin H | enzyme activity | > 10 µM |
